From PubChem BioAssay
Shown are actives, neighbours in structure and some others; about 2.9% of the full set was active somewhere.
proKLK7 act: proKLK7 zymogen activators, primary screen, biochemical, fluorescence intensity | Kallikrein-7 (Homo sapiens), P49862 | purified proKLK7, EDANS-DABCYL substrate fluorescence; 100% is mature enzyme control, 0% vehicle | activation, % at 7 µM | actives 0.9% (n = 370,000);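 active = activation above the mean of all tested compounds plus 3 SD, computed per campaign excluding outliers beyond control limits, cut at about 13% in these data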
Target sequence (P49862 whole entry, looked up): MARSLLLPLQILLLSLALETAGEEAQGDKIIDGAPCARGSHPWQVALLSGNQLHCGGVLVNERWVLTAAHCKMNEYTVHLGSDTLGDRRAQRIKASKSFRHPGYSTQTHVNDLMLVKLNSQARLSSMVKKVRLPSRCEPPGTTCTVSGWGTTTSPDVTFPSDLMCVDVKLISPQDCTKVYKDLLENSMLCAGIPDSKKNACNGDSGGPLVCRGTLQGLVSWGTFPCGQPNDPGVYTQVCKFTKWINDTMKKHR
CRFBP-R2 agonist: agonists of CRF-BP/CRF-R2 complex, primary screen, cell-based, HEK293, calcium dye fluorescence, uHTS. calcium dye fluorescence (FLIPR); percent of saturating CRF peptide response. activation, % at 13.2 µM. actives 0.46% (n = 350,000). AID 588473, 2011;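 active = activation of at least 50%, plus an integration ratio under a set limit after plate pattern correction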;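 also: plate controls were neutral control wells without compound for no effect and CRF at EC100 for full effect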
Tn6 DDE FP: inhibitors of Tn6 peptide binding to fibrin DD(E), primary screen, biochemical, fluorescence polarization, human fibrin, Tn6 probe | Fibrinogen beta chain (Homo sapiens), P02675 | Fibrin DD(E) TRITC-Tn6 fluorescence polarization displacement | inhibition, % at 8.3 µM | actives 0.21% (n = 370,000) | AID 720509, 2013;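 active = inhibition above a per-campaign cutoff: mean of compounds within control limits plus 3 SD, cut at about 15% in these data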;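 also: 0% = median of all compound wells on the plate and 100% = blocking peptide control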
Target sequence (P02675 whole entry, looked up): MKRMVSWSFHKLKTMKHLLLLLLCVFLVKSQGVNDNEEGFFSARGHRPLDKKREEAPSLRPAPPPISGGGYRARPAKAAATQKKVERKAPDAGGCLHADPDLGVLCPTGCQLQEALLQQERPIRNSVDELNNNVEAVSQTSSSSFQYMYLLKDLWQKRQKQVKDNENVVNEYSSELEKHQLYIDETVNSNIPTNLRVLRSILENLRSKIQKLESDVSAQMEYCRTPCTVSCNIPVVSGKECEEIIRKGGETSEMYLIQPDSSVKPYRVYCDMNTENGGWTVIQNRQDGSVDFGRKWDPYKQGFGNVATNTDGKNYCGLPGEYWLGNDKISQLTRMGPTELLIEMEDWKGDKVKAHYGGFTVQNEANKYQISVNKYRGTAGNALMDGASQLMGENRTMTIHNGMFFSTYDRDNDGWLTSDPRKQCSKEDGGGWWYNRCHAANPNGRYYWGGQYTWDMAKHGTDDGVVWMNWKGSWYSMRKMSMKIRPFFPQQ
NRP1-CendR mod: modulators of CendR peptide binding to NRP-1, primary screen, biochemical, fluorescence polarization, uHTS; Neuropilin-1 (Homo sapiens), O14786; FAM-RPARPAR peptide binding to NRP-1; inhibition, % at 25 µM; actives 0.85% (n = 360,000);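 active = inhibition or corrected inhibition above about 18%, plus a signal ratio from 0.5 to 1.5, limit read from the data, passing the limit was not always enough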
CRFR2-BP antag: antagonists of CRF-BP/CRF-R2 complex, primary screen, cell-based, HEK293, calcium dye fluorescence, uHTS; actives 0.59% (n = 350,000); inhibition, % at 11.8 µM; CRF-induced calcium fluorescence; AID 588475, 2011;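 active = inhibition of the ligand-induced calcium signal above about 50% at the single tested concentration, limit read from the data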
Tn7 DDE FP: inhibitors of Tn7 peptide binding to fibrin DD(E), primary screen, biochemical, fluorescence polarization, human fibrin, Tn7 probe | FP displacement of FITC-Tn7 peptide from fibrin DD(E); 0% = median of compound wells per plate | inhibition, % at 8.3 µM | actives 0.13% (n = 370,000) | AID 720508, 2013;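 active = inhibition above the mean of compounds falling within the control limits plus 3 SD of them, cut at about 14% in these data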;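 also: 0% = plate median of compound wells and 100% = 10 µM Aha-Tn7 peptide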
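Measure: % inhibition scaled between sample-field median and high-control FP; Test system: human fibrin DD(E); Quantity: 2 µM final DD(E) protein; Doses: one dose, 8.3 µM nominal; Schedule: compound with protein 10 min, then 3 h after probe, room temperature; Detection: fluorescence polarization; Medium: Tris buffer with calcium and detergent, pH 7.8.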
Starred values were filed as active, the others as inactive; x = not tested or not shown; ! = a repeat was not active.

SMILES | proKLK7 act | CRFBP-R2 agonist | Tn6 DDE FP | NRP1-CendR mod | CRFR2-BP antag | Tn7 DDE FP
CN1CCN(C(=O)/C=C/c2cccc(Cl)c2)CC1 | -0.1 | -0.8 | 7.0 | 25.4* | -2.1 | 4.4
O=C(O)c1cc(-c2ccccc2)nc(-c2ccccc2)c1 | 1.2 | -1.2 | -2.1 | 12.4 | 54.2* | 3.4
CC(=O)N1CCOc2ccc(S(=O)(=O)N3CCC(C(=O)NCc4ccc(C)cc4)CC3)cc21 | -0.6 | 2.4 | -0.8 | 5.4 | 52.8* | -1.4
CCC(CC)C1=NN2C(=N)/C(=C\c3cc(C)n(-c4cccc(C)c4)c3C)C(=O)N=C2S1 | 0.3 | 87.0* | 6.7 | -18.1 | -63.8 | 1.3
C=CCN1[C@@H](C)COc2cc(N3CCCC3)ccc2S1(=O)=O | 0.2 | x | 3.9 | x | x | -7.8
CCC(Sc1nc2n[nH]c(C)c2c(=N)n1-c1ccc(C)c(Cl)c1)C(=O)N1CCOCC1 (stereo not drawn) | x | 3.8 | x | -0.8 | -26.3 | x
CC(C)C[C@H](NC(=O)OC(C)(C)C)C(=O)N[C@@H](CO)[C@H](O)[C@@H]1C[C@@H]1C(=O)NC1CC1 | 0.2 | 0.0 | 4.9 | 7.4 | -1.7 | 3.4
O=C(NCc1ccncc1)c1cc(F)c(F)cc1Cl | 0.3 | -0.2 | 11.8 | -0.3 | 59.7* | -0.2
O=C(N/N=C/C1C(c2ccccc2)C1(Cl)Cl)c1cccc(Cl)c1 (stereo not drawn) | -0.9 | 0.3 | -0.3 | 24.6* | -46.8 | -4.6
CCCCCCCOC(=O)C[N+](C)(C)CCOC1CC2CCC1(C)C2(C)C (stereo not drawn) | -0.5 | 111.5* | 1.6 | 5.0 | -158.2 | -2.7
O=C(Cc1ccccc1)NCCc1cccc(Cl)c1 | 0.4 | -3.5 | -4.5 | 25.7* | 9.7 | -3.7
COc1ccc(CN2CN3Cc4ccc(C)cc4C3CS2(=O)=O)cc1 (stereo not drawn) | 0.1 | x | 0.5 | x | x | -16.4
CCOc1ccc(/C=C2\SC(=S)N(CCC(=O)Nc3ccccc3C(=O)O)C2=O)cc1 | 0.6 | -3.3 | -1.5 | -60.9 | 55.0* | -8.1
Cc1ccc(CC(=O)NC2CCN(C)CC2)cc1 | 0.4 | -0.9 | 4.7 | 1.4 | -0.1 | 0.8
C[C@@H]1C=CCCO[C@]12C(=O)N(Cc1ccc(Br)cc1)c1ccccc12 | 0.3 | x | -1.1 | x | x | -2.3
Cc1ccc(C(=O)Nc2nc(=O)[nH]s2)cc1 | 0.0 | -2.5 | -0.1 | 17.2*! | 16.4 | 2.4
COc1ccc(C2=Nn3c(nnc3-c3ccco3)SC2)cc1 | -0.4 | -5.9 | 2.2 | -4.7 | 67.8* | -0.7
CC1(c2nnnn2-c2ccc(F)cc2)CCCC(=O)N1CCc1c[nH]c2ccccc12 (stereo not drawn) | 0.0 | x | -3.4 | x | x | -0.2
COC/C=C/C1=CC2=CC(=O)C(C)(OC(=O)c3cnc4ccccc4n3)C(=O)C2=CN1C(CO)CO (stereo not drawn) | 1.9 | 1.7 | 0.7 | 37.1* | -2.7 | -4.5
CC(C)COc1ccc(CNC(=S)Nc2ccccc2)cc1Cl | 0.5 | 4.1 | 8.8 | 1.1 | 107.2* | 4.6
Cc1ccc(S(=O)(=O)N2CN(Cc3ccco3)c3nc4ccccc4nc32)cc1 | 0.5 | 5.4 | -6.3 | -35.2 | 11.7 | -12.3
CCCCNC(=O)c1cn(CC)c2ccc(S(=O)(=O)N3CCCCCC3)cc2c1=O | 0.5 | 1.6 | 0.4 | 1.4 | 59.8* | 4.9
Cc1cc(C)cc(NS(=O)(=O)c2ccc3[nH]cc(C(=O)N4CCc5ccccc54)c(=O)c3c2)c1 | 0.4 | 61.0* | -12.4 | -8.6 | -101.3 | 2.7
COc1ccc2c(c1OC)C(=O)OC2C1c2c(cc3c(c2OC)OCO3)CCN1C (stereo not drawn) | -0.6 | -2.3 | -1.8 | -11.4 | 3.8 | -13.3
O=C(O)CCCC[n+]1ccccc1 | -0.2 | x | -1.2 | x | x | -0.5
SMILES | proKLK7 act | CRFBP-R2 agonist | Tn6 DDE FP | NRP1-CendR mod | CRFR2-BP antag | Tn7 DDE FP
CC1N(O)C(c2ccc(Cl)cc2Cl)N(O)C1(C)C (stereo not drawn) | -0.3 | 0.1 | -4.1 | 14.6 | 7.6 | 2.6
CC(=O)Nc1ccc(NC(=O)C2CCCN2C(=O)NC2CCCCC2)cc1 (stereo not drawn) | 0.2 | -0.1 | 2.6 | -3.5 | 5.2 | -8.3
N#Cc1cccc(OC[C@@H](O)CN2CCC(C(O)(c3ccccc3)c3ccccc3)CC2)c1 | 0.8 | x | 0.7 | x | x | -6.8
O=C(Cn1nc(CNc2ccc(Cl)cc2)[n+]2c1CCCCC2)c1ccc(Br)cc1 | 0.2 | -2.9 | -4.1 | -14.1 | 55.4* | 4.1
CCOC(=O)c1csc(NC(=O)c2ccc3c(c2)OCCO3)n1 | x | 1.0 | x | 28.7* | -18.2 | x
COC(=O)[C@H](CC(C)C)N(CCCc1cn(CC2CCCCC2)nn1)S(=O)(=O)c1ccc(F)cc1Br | 0.2 | x | -2.9 | x | x | -4.8
COC(=O)C[C@H]1CC[C@H]2[C@H](COc3ccc(NS(=O)(=O)c4cccc(OC)c4)cc3C(=O)N2C)O1 | -0.2 | x | -2.1 | x | x | 0.5
CN(C)CCCN1C(=O)c2cccc3c([N+](=O)[O-])ccc(c23)C1=O | -0.4 | 56.0* | -0.9 | 28.6* | 80.9* | -1.7
CC(C)N1Cc2nnn(Cc3ccc(F)cc3)c2-c2cc(F)ccc2S1(=O)=O | 0.0 | x | 4.8 | x | x | -4.0
COc1ccccc1C/C(N)=N/OC(=O)COc1ccc(C)cc1C | 0.1 | -2.3 | -6.8 | 14.0 | 54.0* | 3.9
CC1(C)CC(=O)C=C(Nc2ccccc2NC(=O)c2cc(F)ccc2F)C1 | 0.1 | x | -3.6 | x | x | -7.7
COc1cc(C(=O)Nc2ccc3nc(N4CCN(C)CC4)cc(C)c3c2)cc(OC)c1OC | -0.3 | -2.0 | -6.8 | 2.2 | -2.0 | -7.8
COC(=O)C1=CN(Cc2ccc(F)cc2)C=C(C(=O)OC)C1c1ccc(O)c(OC)c1 | -0.3 | -3.4 | -2.2 | 12.8 | -1.9 | -0.5
COc1ccccc1-n1c(SCC(=O)N2CCCC2)nnc1-c1ccccc1 | 0.5 | 0.2 | -1.5 | 21.1* | 0.4 | -1.1
Cc1cc(C)c2nc(NC(=O)c3ccc4c(=O)n5c(nc4c3)CCCCC5)sc2c1 | -0.3 | -1.4 | 4.1 | 1.8 | 58.8* | 7.9
COCC(=O)N[C@@H]1C[C@@H]2O[C@H](CO)CC[C@@H]2O[C@@H]1CCc1ccc(-c2ccccc2)cc1 | 0.0 | x | -6.8 | x | x | 0.8
CCOC(=O)N1CCN(S(=O)(=O)c2ccc(C(=O)Nc3sc4c(c3C#N)CCC4)cc2)CC1 | -0.2 | -1.4 | 7.0 | -13.9 | 9.0 | 1.0
Cc1c(NC(=O)NC(=O)c2ccc(F)cc2)c(=O)n(-c2ccccc2)n1C | -0.2 | -0.7 | -2.9 | 11.4 | -2.9 | 7.8
Nc1c(C(=O)c2ccccc2)sc2nsc(SCCN3CCCC3)c12 | 0.3 | 102.2* | -6.2 | -71.1 | -79.9 | 0.9
